Columns and labels:
Type in all cases: functional
RXF 393 = test: Cytotoxicity against human RXF393 cells after 48 hrs by SRB assay; settings: RXF 393, 48 h
Outline: (§1)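 Five-dose NCI-60 panel screen: cells grown in RPMI 1640 with 5% FBS and 2 mM L-glutamine, preincubated 24 h at 37 °C, 5% CO2. Five 10-fold dilutions, 0.01–100 µM, applied for 48 h. Fixed with cold TCA (10% final), stained with 0.4% SRB, absorbance read at 515 nm. GI50, TGI and LC50 were taken from log concentration versus % growth curves using time-zero plates.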

OVCAR-4 = test: Cytotoxicity against human OVCAR4 cells after 48 hrs by SRB assay; settings: OVCAR-4, 48 h; outline: as §1
NCI-H460 = test: Cytotoxicity against human NCI-H460 cells after 48 hrs by SRB assay; settings: NCI-H460, 48 h; outline: as §1
K562 = test: Cytotoxicity against human K562 cells after 48 hrs by SRB assay; settings: K562, 48 h; outline: as §1
M14 = test: Cytotoxicity against human M14 cells after 48 hrs by SRB assay; settings: M14, 48 h; outline: as §1
IGROV-1 = test: Cytotoxicity against human IGROV1 cells after 48 hrs by SRB assay; settings: IGROV-1, 48 h; outline: as §1
HCC 2998 = test: Cytotoxicity against human HCC2998 cells after 48 hrs by SRB assay; settings: HCC 2998, 48 h; outline: as §1
HT-29 = test: Cytotoxicity against human HT-29 cells after 48 hrs by SRB assay; settings: HT-29, 48 h; outline: as §1
SR = test: Cytotoxicity against human SR cells after 48 hrs by SRB assay
Outline: (§2)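 Cells were grown in RPMI 1640 with 5% FBS and 2 mM L-glutamine, then held 24 h at 37 °C and 5% CO2 before dosing. TCA-fixed time-zero plates were kept. Compound was dissolved in DMSO and given at five 10-fold dilutions for 48 h. Cells were fixed with cold TCA (10% final), stained with 0.4% SRB and read at 515 nm. GI50, TGI and LC50 came from Ti/Tz/control growth formulas.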

Hs-578T = test: Cytotoxicity against human Hs578T cells after 48 hrs by SRB assay; outline: as §1
CCRF-CEM = test: Cytotoxicity against human CCRF-CEM cells after 48 hrs by SRB assay; outline: as §1
OVCAR-8 = test: Cytotoxicity against human OVCAR8 cells after 48 hrs by SRB assay; settings: OVCAR-8, 48 h; outline: as §1
NCI-H23 = test: Cytotoxicity against human NCI-H23 cells after 48 hrs by SRB assay; settings: NCI-H23, 48 h; outline: as §1
SK-MEL-2 = test: Cytotoxicity against human SK-MEL-2 cells after 48 hrs by SRB assay; settings: SK-MEL-2, 48 h; outline: as §1
COLO 205 = test: Cytotoxicity against human COLO205 cells after 48 hrs by SRB assay; settings: COLO 205, 48 h; outline: as §1
BT-549 = test: Cytotoxicity against human BT549 cells after 48 hrs by SRB assay; settings: BT-549, 48 h; outline: as §1
A549 = test: Cytotoxicity against human A549 cells after 48 hrs by SRB assay; settings: A549, 48 h; outline: as §1
UACC-62 = test: Cytotoxicity against human UACC62 cells after 48 hrs by SRB assay; settings: UACC-62, 48 h; outline: as §2
SK-MEL-5 = test: Cytotoxicity against human SK-MEL-5 cells after 48 hrs by SRB assay; settings: SK-MEL-5, 48 h; outline: as §1
[1] = read-out: LC50 (the source's name)
[2] = read-out: pLC50 (the source's name) (converted)

## Nc1cc(Br)c(-c2nnc(CCC(=O)c3nc4ccccc4[nH]3)o2)c(Br)c1
RXF 393
  GI50: 12.9 µM
RXF 393; [1]
  CC50: > 100 µM
RXF 393; read-out: TGI
  TGI: 58.6 µM
RXF 393; [2]
  CC50: > 100 µM
RXF 393; read-out: pTGI (converted)
  TGI: 58.9 µM
OVCAR-4
  GI50: 5.5 µM
OVCAR-4; read-out: LC50
  LC50: > 100 µM
OVCAR-4; read-out: TGI
  TGI: 78.2 µM
OVCAR-4; read-out: pLC50 (converted)
  LC50: > 100 µM
OVCAR-4; read-out: pTGI (converted)
  TGI: 77.6 µM
NCI-H460
  GI50: 3.98 µM
NCI-H460; [1]
  CC50: > 100 µM
NCI-H460; read-out: TGI
  TGI: 20.1 µM
NCI-H460; [2]
  CC50: > 100 µM
NCI-H460; read-out: pTGI (converted)
  TGI: 20 µM
K562
  GI50: 2.88 µM
K562; [1]
  CC50: > 100 µM
K562; read-out: TGI
  TGI: > 100 µM
K562; [2]
  CC50: > 100 µM
K562; read-out: pTGI
  TGI: > 100 µM
M14
  GI50: 17.4 µM
M14; [1]
  CC50: > 100 µM
M14; read-out: TGI
  TGI: 55.5 µM
M14; [2]
  CC50: > 100 µM
M14; read-out: pTGI (converted)
  TGI: 55 µM
IGROV-1
  GI50: 5.89 µM
IGROV-1; read-out: LC50
  LC50: > 100 µM
IGROV-1; read-out: TGI
  TGI: 62.7 µM
IGROV-1; read-out: pLC50 (converted)
  LC50: > 100 µM
IGROV-1; read-out: pTGI (converted)
  TGI: 63.1 µM
HCC 2998
  GI50: 11 µM
HCC 2998; [1]
  CC50: > 100 µM
HCC 2998; read-out: TGI
  TGI: 42.5 µM
HCC 2998; [2]
  CC50: > 100 µM
HCC 2998; read-out: pTGI (converted)
  TGI: 42.7 µM
HT-29
  GI50: 19.1 µM
HT-29; [1]
  CC50: > 100 µM
HT-29; read-out: TGI
  TGI: 83.5 µM
HT-29; [2]
  CC50: > 100 µM
HT-29; read-out: pTGI (converted)
  TGI: 83.2 µM
SR
  GI50: 4.17 µM
SR; [1]
  CC50: > 100 µM
SR; read-out: TGI
  TGI: > 100 µM
SR; [2]
  CC50: > 100 µM
SR; read-out: pTGI
  TGI: > 100 µM
Hs-578T
  GI50: 3.72 µM
Hs-578T; [1]
  CC50: > 100 µM
Hs-578T; read-out: TGI
  TGI: 31.7 µM
Hs-578T; [2]
  CC50: > 100 µM
Hs-578T; read-out: pTGI (converted)
  TGI: 31.6 µM
CCRF-CEM
  GI50: 3.8 µM
CCRF-CEM; [1]
  CC50: > 100 µM
CCRF-CEM; read-out: TGI
  TGI: > 100 µM
CCRF-CEM; [2]
  CC50: > 100 µM
CCRF-CEM; read-out: pTGI
  TGI: > 100 µM
OVCAR-8
  GI50: 21.4 µM
OVCAR-8; [1]
  CC50: > 100 µM
OVCAR-8; read-out: TGI
  TGI: > 100 µM
OVCAR-8; [2]
  CC50: > 100 µM
OVCAR-8; read-out: pTGI
  TGI: > 100 µM
NCI-H23
  GI50: 3.24 µM
NCI-H23; [1]
  CC50: > 100 µM
NCI-H23; read-out: TGI
  TGI: 36.4 µM
NCI-H23; [2]
  CC50: > 100 µM
NCI-H23; read-out: pTGI (converted)
  TGI: 36.3 µM
SK-MEL-2
  GI50: 4.27 µM
SK-MEL-2; [1]
  CC50: > 100 µM
SK-MEL-2; read-out: TGI
  TGI: > 100 µM
SK-MEL-2; [2]
  CC50: > 100 µM
SK-MEL-2; read-out: pTGI
  TGI: > 100 µM
COLO 205
  GI50: 11.7 µM
COLO 205; [1]
  CC50: 80.1 µM
COLO 205; read-out: TGI
  TGI: 30.8 µM
COLO 205; [2]
  CC50: 79.4 µM
COLO 205; read-out: pTGI (converted)
  TGI: 30.9 µM
BT-549
  GI50: 6.76 µM
BT-549; [1]
  CC50: > 100 µM
BT-549; read-out: TGI
  TGI: > 100 µM
BT-549; [2]
  CC50: > 100 µM
BT-549; read-out: pTGI
  TGI: > 100 µM
A549
  GI50: 27.5 µM
A549; [1]
  CC50: > 100 µM
A549; read-out: TGI
  TGI: > 100 µM
A549; [2]
  CC50: > 100 µM
A549; read-out: pTGI
  TGI: > 100 µM
UACC-62
  GI50: 5.37 µM
UACC-62; [1]
  CC50: > 100 µM
UACC-62; read-out: TGI
  TGI: > 100 µM
UACC-62; [2]
  CC50: > 100 µM
UACC-62; read-out: pTGI
  TGI: > 100 µM
SK-MEL-5
  GI50: 14.1 µM
SK-MEL-5; [1]
  CC50: > 100 µM
SK-MEL-5; read-out: TGI
  TGI: > 100 µM
SK-MEL-5; [2]
  CC50: > 100 µM
SK-MEL-5; read-out: pTGI
  TGI: > 100 µM
